# Measurements collected from several papers.
# Protocols differ between the studies behind these lines.
# Target: Serine/threonine-protein kinase pim-2 (PIM2, Homo sapiens, UniProt Q9P1W9)
SMILES,observed,action,technique,tested at,endpoint,result
CC#CC(=O)N1CCC[C@H]1c1nc(-c2ccc(C(=O)Nc3ccccn3)cc2)c2c(N)nccn12,enzyme activity,inhibitor,,1 µM,inhibition,0%
C#Cc1cc(-c2cc(Nc3nc(N[C@@H](C)c4ccc(F)cn4)ncc3Cl)n[nH]2)ccc1C=O,enzyme activity,inhibitor,,0.2 µM,inhibition,2.74%
C1=C/COCc2cc(ccc2OCCN2CCCC2)Nc2nccc(n2)-c2cccc(c2)COC/1,binding,,,0.1 µM,remaining binding,100%
C#Cc1cnc(Nc2ccnc(CO)c2)nc1Nc1ccccc1S(C)(=O)=NC#N (stereo not shown),cell-free assay,,,1 µM,remaining signal,100%
Cc1ccc(NC(=O)c2ccnc(C(F)(F)F)c2)cc1-c1cc(OCCO)nc(N2CCOCC2)c1,binding,,,1 µM,remaining binding,82%
CCCCC(=O)Nc1ccc(-c2ccc3ncn(CCC)c(=O)c3c2)cn1,binding,,competition with immobilised ligand,0.5 µM,remaining binding,100%
C=CC(=O)N1CCC[C@@H](n2nc(-c3ccc(Oc4ccccc4)cc3)c3c(N)ncnc32)C1,enzyme activity,inhibitor,,1 µM,inhibition,3%
COc1ccc2oc(-c3ccc4nc(N)oc4c3)c/c(=N\c3ccccc3NC(=O)CCN)c2c1,binding,,,1 µM,remaining binding,103%
N#Cc1ccc(NC(=O)Nc2ccccc2)cc1,cell-free assay,,competition with immobilised ligand,25 µM,remaining binding,100%
CN1CCN(C(=O)c2ccc(NC(=O)Nc3ccc(N(C)c4ccnc(Nc5ccc(CS(C)(=O)=O)cc5)n4)cc3)cc2)CC1,binding,,,1 µM,remaining binding,100%
